Experimental data: ChEMBL document CHEMBL4052618, “Design, synthesis, SAR discussion, in vitro and in vivo evaluation of novel selective EGFR modulator to inhibit L858R/T790M double mutants” (Eur J Med Chem, 2017)

Assays:
[1] = Intrinsic clearance in monkey liver microsomes; assay type: ADME, Macaca mulatta, microsome; conditions: rhesus monkey, read-out: CLH
[2] = Half life in rat hepatocytes; assay type: ADME, cell-based, Hepatocyte
[3] = AUC (0 to infinity) in Sprague-Dawley rat at 1 mg/kg, iv by LC-MS/MS analysis; assay type: ADME, organism-based; design: dose 1 mg/kg, time infinity, route intravenous; conditions: in vivo
[4] = molecular target: Serine/threonine-protein kinase B-raf (Homo sapiens) (UniProt P15056); assay: Inhibition of BRAF (unknown origin) at 1 uM relative to control
[5] = molecular target: Receptor tyrosine-protein kinase erbB-2 (Homo sapiens) (UniProt P04626); assay: Inhibition of ERBB2 (HER2) (unknown origin) at 1 uM relative to control
[6] = molecular target: Proto-oncogene tyrosine-protein kinase ROS (Homo sapiens) (UniProt P08922); assay: Inhibition of ROS1 (unknown origin) at 1 uM relative to control
[7] = molecular target: Casein kinase I isoform alpha (Homo sapiens) (UniProt P48729); assay: Inhibition of CSNK1A1 (unknown origin) at 1 uM relative to control
[8] = molecular target: Epidermal growth factor receptor (Homo sapiens, UniProt P00533, L858R); assay: Inhibition of human recombinant cytoplasmic GST-tagged EGFR L858R mutant expressed in baculovirus using TK-substrate-biotin preincubated for 15 mins followed by substrate addition measured after 60 mins by FRET-based Z'-Lyte assay
[9] = molecular target: Mast/stem cell growth factor receptor Kit (Homo sapiens) (UniProt P10721); assay: Inhibition of KIT (unknown origin) at 1 uM relative to control
[10] = Intrinsic clearance in human hepatocytes assessed per million cells; assay type: ADME, cell-based, Hepatocyte
[11] = Cmax in Sprague-Dawley rat at 10 mg/kg, po administered via gavage after 24 hrs by LC-MS/MS analysis; assay type: ADME, organism-based; design: dose 10 mg/kg, route oral; conditions: in vivo
Method in brief: (§1)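 Male Sprague-Dawley rats (200-240 g) received 1 mg/kg by tail-vein injection in 2% DMSO, 20% PEG400 and 78% buffered saline, or 10 mg/kg by oral gavage in 0.5% methylcellulose. Orbital sinus blood was drawn into heparinized tubes at 2, 5, 15 and 30 min and at 1, 2, 4, 8, 12 and 24 h, then centrifuged. Plasma was measured by LC/MS/MS in SRM mode, with non-compartmental analysis.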

[12] = molecular target: Leucine-rich repeat serine/threonine-protein kinase 2 (Homo sapiens) (UniProt Q5S007); assay: Inhibition of LRRK2 (unknown origin) at 1 uM relative to control
[13] = molecular target: Tyrosine-protein kinase Yes (Homo sapiens) (UniProt P07947); assay: Inhibition of YES1 (unknown origin) at 1 uM relative to control
[14] = Half life in Sprague-Dawley rat at 1 mg/kg, iv by LC-MS/MS analysis; assay type: ADME, organism-based; conditions: in vivo
Method in brief: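 Male Sprague-Dawley rats (200-240 g) were dosed either by tail vein at 1 mg/kg in 2% DMSO/20% PEG400/78% buffered saline or by oral gavage at 10 mg/kg in 0.5% methylcellulose. Blood was drawn by orbital sinus puncture at 2 min to 24 h into heparin, and plasma was analysed by LC/MS/MS in SRM mode. Parameters came from non-compartmental analysis.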

[15] = molecular target: Insulin-like growth factor 1 receptor (Homo sapiens) (UniProt P08069); assay: Inhibition of IGF1R (unknown origin) at 1 uM relative to control
[16] = molecular target: Tyrosine-protein kinase TXK (Homo sapiens) (UniProt P42681); assay: Inhibition of TXK (unknown origin) at 1 uM relative to control
[17] = Half life in monkey liver microsomes; assay type: ADME, Macaca mulatta, microsome; conditions: rhesus monkey
[18] = molecular target: Platelet-derived growth factor receptor alpha (Homo sapiens) (UniProt P16234); assay: Inhibition of PDGFRA (unknown origin) at 1 uM relative to control
Homo sapiens = species on record: Homo sapiens; assay: Inhibition of 746 to 750 truncated EGFR (unknown origin) at 1 uM relative to control
[19] = molecular target: Insulin receptor (Homo sapiens) (UniProt P06213); assay: Inhibition of INSR (unknown origin) at 1 uM relative to control
[20] = Half life in rat liver microsomes; assay type: ADME, microsome
[21] = molecular target: Vascular endothelial growth factor receptor 2 (Homo sapiens) (UniProt P35968); assay: Inhibition of KDR (unknown origin) at 1 uM relative to control
[22] = molecular target: Fibroblast growth factor receptor 3 (Homo sapiens) (UniProt P22607); assay: Inhibition of FGFR3 (unknown origin) at 1 uM relative to control
[23] = tested on: RAF proto-oncogene serine/threonine-protein kinase (Homo sapiens), P04049 [Y340D,Y341D]; assay: Inhibition of RAF1 Y340D/Y341D double mutant (unknown origin) at 1 uM relative to control
Mus musculus = assay: Toxicity in nude C.B-17 SCID mouse model xenografted with human NCI-H1975 cells assessed as mortality at 5 to 20 mg/kg, ig for 18 days; assay type: organism-based; conditions: in vivo, po, 432 h
Method in brief: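 H1975 xenografts were set up by subcutaneous inoculation of 5 × 10^6 cells into C.B-17 SCID mice. At a mean tumor volume of 100-150 mm3, mice were randomized into groups of n = 9. They were dosed intragastrically once daily for 18 days at 5, 10 or 20 mg/kg, given as 0.1 mL/10 g body weight. The control group received PBS, and tumors were caliper-measured twice weekly.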

[24] = molecular target: RAC-beta serine/threonine-protein kinase (Homo sapiens) (UniProt P31751); assay: Inhibition of AKT2 (unknown origin) at 1 uM relative to control
[25] = Oral bioavailability in Sprague-Dawley rat at 10 mg/kg administered via gavage after 24 hrs by LC-MS/MS analysis; assay type: ADME, organism-based; conditions: in vivo; method in brief: as §1
[26] = molecular target: Protein kinase C alpha type (Homo sapiens) (UniProt P17252); assay: Inhibition of PRKCA (unknown origin) at 1 uM relative to control
[27] = molecular target: Casein kinase I isoform epsilon (Homo sapiens) (UniProt P49674); assay: Inhibition of CSNK1E (unknown origin) at 1 uM relative to control
[28] = molecular target: AMP-activated protein kinase (AMPK) alpha-1/beta-1/gamma-1 (Homo sapiens) (UniProt P54619+Q9Y478+Q13131); assay: Inhibition of AMPK A1/B1/G1 (unknown origin) at 1 uM relative to control; assay type: protein-complex assay
[29] = Intrinsic clearance in rat liver microsomes; assay type: ADME, microsome; conditions: read-out: CLH
[30] = MRT in Sprague-Dawley rat at 1 mg/kg, iv by LC-MS/MS analysis; assay type: ADME, organism-based; conditions: in vivo; method in brief: as §1
[31] = molecular target: Voltage-gated inwardly rectifying potassium channel KCNH2 (Homo sapiens, UniProt Q12809); assay: Inhibition of human ERG expressed in HEK293 cells by lonWorks Quattro analysis; assay type: cell-based
[32] = molecular target: Protein-tyrosine kinase 6 (Homo sapiens) (UniProt Q13882); assay: Inhibition of PTK6 (unknown origin) at 1 uM relative to control
[33] = AUC (0 to infinity) in Sprague-Dawley rat at 10 mg/kg, po administered via gavage by LC-MS/MS analysis; assay type: ADME, organism-based; design: dose 10 mg/kg, route oral, time infinity; conditions: in vivo
[34] = molecular target: Glycogen synthase kinase-3 beta (Homo sapiens) (UniProt P49841); assay: Inhibition of GSK3B (unknown origin) at 1 uM relative to control

Sequence of Voltage-gated inwardly rectifying potassium channel KCNH2 (Q12809 whole entry): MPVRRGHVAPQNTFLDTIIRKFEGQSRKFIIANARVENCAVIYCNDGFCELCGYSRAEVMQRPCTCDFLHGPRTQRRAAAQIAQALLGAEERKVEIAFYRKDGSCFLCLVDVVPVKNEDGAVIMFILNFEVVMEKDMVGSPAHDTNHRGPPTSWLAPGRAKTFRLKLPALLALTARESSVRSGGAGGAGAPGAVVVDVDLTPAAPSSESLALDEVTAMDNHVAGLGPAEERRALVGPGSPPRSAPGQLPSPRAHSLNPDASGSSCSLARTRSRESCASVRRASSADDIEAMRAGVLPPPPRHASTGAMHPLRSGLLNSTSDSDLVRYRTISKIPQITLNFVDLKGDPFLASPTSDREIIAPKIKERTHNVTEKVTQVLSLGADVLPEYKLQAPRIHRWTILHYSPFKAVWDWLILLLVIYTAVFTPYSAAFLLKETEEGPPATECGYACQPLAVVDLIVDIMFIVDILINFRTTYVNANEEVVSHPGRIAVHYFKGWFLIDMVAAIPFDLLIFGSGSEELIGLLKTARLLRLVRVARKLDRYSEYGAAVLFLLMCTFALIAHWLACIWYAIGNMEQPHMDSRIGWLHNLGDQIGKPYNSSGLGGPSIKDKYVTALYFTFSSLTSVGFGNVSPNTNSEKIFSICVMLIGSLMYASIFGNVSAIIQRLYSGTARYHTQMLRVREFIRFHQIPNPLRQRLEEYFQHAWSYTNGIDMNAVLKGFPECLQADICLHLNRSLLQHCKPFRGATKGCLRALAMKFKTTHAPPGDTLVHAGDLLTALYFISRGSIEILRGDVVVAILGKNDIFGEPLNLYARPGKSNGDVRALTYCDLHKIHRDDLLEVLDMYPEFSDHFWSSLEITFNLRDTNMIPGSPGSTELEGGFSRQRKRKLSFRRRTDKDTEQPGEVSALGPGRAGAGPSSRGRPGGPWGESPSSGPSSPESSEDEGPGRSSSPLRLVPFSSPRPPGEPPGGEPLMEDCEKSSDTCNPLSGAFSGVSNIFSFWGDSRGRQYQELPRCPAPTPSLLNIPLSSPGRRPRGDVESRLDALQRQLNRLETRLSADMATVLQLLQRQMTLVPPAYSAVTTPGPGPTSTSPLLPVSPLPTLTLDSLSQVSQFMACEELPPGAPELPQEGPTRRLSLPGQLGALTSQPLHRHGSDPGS
Sequence of Leucine-rich repeat serine/threonine-protein kinase 2 (Homo sapiens) (Q5S007 whole entry): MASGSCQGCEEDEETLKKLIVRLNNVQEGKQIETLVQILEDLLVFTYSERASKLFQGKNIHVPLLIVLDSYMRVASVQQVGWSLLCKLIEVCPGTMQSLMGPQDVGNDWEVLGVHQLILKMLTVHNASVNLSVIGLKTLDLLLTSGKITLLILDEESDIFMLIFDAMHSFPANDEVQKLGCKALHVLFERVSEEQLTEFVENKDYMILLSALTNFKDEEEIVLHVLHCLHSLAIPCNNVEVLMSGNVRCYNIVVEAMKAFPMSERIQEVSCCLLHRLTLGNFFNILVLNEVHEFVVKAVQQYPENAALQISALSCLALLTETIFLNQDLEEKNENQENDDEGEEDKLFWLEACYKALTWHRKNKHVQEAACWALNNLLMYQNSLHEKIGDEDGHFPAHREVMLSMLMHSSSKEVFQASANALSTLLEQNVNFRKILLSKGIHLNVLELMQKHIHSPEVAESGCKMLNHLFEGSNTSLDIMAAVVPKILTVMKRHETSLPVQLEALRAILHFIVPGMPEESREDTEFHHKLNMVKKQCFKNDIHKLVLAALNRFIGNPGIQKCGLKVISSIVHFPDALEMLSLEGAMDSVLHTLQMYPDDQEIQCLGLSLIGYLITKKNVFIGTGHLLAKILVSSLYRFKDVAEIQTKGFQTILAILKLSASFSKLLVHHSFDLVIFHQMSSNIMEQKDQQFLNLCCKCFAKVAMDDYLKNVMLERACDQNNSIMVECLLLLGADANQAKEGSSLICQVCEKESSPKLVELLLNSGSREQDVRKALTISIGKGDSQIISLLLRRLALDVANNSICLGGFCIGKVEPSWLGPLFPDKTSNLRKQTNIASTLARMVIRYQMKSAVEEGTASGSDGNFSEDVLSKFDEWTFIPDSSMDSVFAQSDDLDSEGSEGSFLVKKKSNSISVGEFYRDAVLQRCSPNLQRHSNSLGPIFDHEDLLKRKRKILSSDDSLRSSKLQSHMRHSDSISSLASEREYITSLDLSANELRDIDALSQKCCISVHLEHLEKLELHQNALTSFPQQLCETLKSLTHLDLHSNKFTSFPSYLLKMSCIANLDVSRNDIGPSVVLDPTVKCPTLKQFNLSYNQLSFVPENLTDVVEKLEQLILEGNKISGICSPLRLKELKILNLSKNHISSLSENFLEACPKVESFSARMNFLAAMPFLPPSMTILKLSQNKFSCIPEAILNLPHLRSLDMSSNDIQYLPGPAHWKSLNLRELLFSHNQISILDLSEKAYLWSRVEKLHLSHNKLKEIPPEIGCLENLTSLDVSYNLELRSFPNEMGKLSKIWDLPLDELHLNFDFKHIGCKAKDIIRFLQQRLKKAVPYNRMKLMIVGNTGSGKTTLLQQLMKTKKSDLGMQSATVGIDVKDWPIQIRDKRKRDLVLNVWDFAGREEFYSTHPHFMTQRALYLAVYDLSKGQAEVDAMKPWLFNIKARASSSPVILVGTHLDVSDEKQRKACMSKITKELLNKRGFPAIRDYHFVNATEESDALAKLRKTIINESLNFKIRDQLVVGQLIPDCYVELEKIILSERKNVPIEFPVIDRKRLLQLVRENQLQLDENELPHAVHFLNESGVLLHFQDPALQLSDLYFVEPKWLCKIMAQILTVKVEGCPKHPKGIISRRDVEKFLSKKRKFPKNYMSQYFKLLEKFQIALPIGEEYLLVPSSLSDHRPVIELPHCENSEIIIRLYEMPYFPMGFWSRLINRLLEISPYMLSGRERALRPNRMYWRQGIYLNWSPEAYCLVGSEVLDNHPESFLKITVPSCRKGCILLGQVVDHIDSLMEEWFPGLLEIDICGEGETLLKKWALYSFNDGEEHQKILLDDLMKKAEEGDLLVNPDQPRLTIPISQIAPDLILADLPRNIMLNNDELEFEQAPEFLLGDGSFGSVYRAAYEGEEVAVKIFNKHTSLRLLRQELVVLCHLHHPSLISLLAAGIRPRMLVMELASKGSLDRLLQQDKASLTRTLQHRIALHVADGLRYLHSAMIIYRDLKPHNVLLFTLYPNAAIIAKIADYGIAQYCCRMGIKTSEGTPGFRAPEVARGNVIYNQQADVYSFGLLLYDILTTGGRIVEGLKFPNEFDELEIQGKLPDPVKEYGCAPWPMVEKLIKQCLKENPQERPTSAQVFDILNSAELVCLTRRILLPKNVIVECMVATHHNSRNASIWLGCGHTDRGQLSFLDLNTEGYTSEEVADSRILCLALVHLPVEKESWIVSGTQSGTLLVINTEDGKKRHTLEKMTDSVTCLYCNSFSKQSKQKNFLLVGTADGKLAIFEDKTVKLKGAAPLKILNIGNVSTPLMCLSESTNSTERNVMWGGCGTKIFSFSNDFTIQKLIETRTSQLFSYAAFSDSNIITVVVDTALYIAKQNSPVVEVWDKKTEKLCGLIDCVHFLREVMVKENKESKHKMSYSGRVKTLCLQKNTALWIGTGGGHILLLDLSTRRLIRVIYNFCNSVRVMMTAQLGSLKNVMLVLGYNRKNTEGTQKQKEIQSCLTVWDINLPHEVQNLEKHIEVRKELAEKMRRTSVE
Sequence of AMP-activated protein kinase (AMPK) alpha-1/beta-1/gamma-1 (Homo sapiens) (P54619 whole entry): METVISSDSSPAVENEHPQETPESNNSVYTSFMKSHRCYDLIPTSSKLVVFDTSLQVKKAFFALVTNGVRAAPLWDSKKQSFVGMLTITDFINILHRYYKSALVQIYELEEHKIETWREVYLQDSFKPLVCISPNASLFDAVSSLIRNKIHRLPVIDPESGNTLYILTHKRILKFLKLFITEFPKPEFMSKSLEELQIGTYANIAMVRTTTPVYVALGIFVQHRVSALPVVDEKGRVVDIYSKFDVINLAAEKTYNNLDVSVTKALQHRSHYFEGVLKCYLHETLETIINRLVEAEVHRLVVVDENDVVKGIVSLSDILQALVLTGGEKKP
Sequence of AMP-activated protein kinase (AMPK) alpha-1/beta-1/gamma-1 (Homo sapiens) (Q13131 whole entry partner): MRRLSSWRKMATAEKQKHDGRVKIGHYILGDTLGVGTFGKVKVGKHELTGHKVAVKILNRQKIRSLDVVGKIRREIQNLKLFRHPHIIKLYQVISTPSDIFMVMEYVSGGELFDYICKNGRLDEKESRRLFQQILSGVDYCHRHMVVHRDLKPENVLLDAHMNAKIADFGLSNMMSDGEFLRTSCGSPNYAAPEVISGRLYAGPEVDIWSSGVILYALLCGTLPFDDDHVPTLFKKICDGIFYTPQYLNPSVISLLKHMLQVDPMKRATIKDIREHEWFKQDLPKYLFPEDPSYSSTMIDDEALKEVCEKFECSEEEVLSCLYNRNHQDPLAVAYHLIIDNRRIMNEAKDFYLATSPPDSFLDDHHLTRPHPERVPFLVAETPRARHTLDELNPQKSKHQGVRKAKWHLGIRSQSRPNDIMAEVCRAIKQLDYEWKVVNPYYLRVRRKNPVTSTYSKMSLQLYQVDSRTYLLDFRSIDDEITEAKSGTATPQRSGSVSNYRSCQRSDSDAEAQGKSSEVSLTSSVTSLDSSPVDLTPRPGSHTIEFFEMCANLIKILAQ
Sequence of AMP-activated protein kinase (AMPK) alpha-1/beta-1/gamma-1 (Homo sapiens) (Q9Y478 2-270 partner limits assumed): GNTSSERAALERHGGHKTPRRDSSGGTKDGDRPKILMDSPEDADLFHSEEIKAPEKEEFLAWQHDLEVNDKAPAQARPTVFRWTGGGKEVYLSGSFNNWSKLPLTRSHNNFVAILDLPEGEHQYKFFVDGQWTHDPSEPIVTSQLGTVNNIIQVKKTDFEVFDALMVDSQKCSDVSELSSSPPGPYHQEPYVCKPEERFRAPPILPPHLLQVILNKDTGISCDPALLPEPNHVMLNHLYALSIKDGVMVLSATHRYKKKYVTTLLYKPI

For `C=CC(=O)Nc1cc(Nc2nccc(-c3cn4c5c(cccc35)CCC4)n2)c(OC)cc1N(C)CCN(C)C`, the CLint scaled [1] was 64.8 mL/min/kg, the half-life [2] was 33 min and the AUC(0-inf) [3] was 194 ng·h/mL. It also gave an inhibition [4] of 20%, an inhibition [5] of 87% and an inhibition [6] of 94%. It also gave an inhibition [7] of -4%, an IC50 [8] of 0.0053 to 0.006 µM and an inhibition [9] of 5%. It also gave a CLH [10] of 5 µL/min/10^6 cells, a Cmax [11] of 111 ng/mL and an inhibition [12] of 90%. The inhibition [13] was 10%, the half-life [14] was 270 min and the inhibition [15] was 21%. For the same compound, the inhibition [16] was 88%, the half-life [17] was 28.9 min and the inhibition [18] was 13%. The inhibition (Homo sapiens) was 110%, the inhibition [19] was 36% and the half-life [20] was 46.2 min. The inhibition [21] was 37%, the inhibition [22] was 9% and the inhibition [23] was 8%. For the same compound, the Activity (Mus musculus) was “Non-Toxic”, the inhibition [24] was 1% and the bioavailability [25] was 52.4%. It also gave an inhibition [26] of 1%, an inhibition [27] of 3% and an inhibition [28] of 7%. It also gave a CLint scaled [29] of 54 mL/min/kg, an MRT [30] of 282 min and an IC50 [31] of 8.46 µM. It also gave an inhibition [32] of 83%, an AUC(0-inf) [33] of 1020 ng·h/mL and an inhibition [34] of 7%.
